A short description of data set [1]: Minimum toxic concentration required to cause a microscopically detectable alteration of normal cell morphology of MDCK cells. Particulars: Sendai virus, read-out: MTC.
The subject of a further data set is MDCK. Put plainly: Inhibitory activity against Parainfluenza 1 (Sendai) virus (PIV) in MDCK cells. The data set is classed as functional. Particulars: Canis lupus familiaris, read-out: ED50 (the source's name). The method, boiled down: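 Confluent MDCK monolayers infected with Sendai virus (10 HAU/10⁵ cells) and allowed to adsorb for 1 h at 37 °C. Inoculum removed, cells washed three times with PBS, then given fresh medium with 2% FCS. Compounds added after adsorption at several dilutions and kept until the end. Supernatants harvested at different times after challenge and titrated as hemagglutinin units. ED₅₀ derived from these titres.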

Data set [2] concerns NSO mouse myeloma cells (Mus musculus). Nature of the data set: Cytotoxicity required to inhibit cell proliferation by 50% (tritiated thymidine incorporation in proliferating NSO mouse myeloma cells). For orientation: Dividing cells build labelled thymidine or BrdU into new DNA.

Each structure is given as a SMILES string.

As for `Cn1c(CC23CCCC[C@@H]2O3)cc(=O)n(C)c1=O` (stereo partly specified), in data set [1], the MCC was above 2 µM. Moreover, in the data set with MDCK, the EC50 was above 2 µM. The CC50 in data set [2] came out at 40 µM.
Regarding `Cn1c(OC2CCCCC2)nc(CC2(C)CCCO2)cc1=O` (stereo unspecified), the MCC in data set [1] turned out to be 326 µM. Moreover, the EC50 in the data set on MDCK came to 164 µM. For the same compound, in data set [2], the CC50 came out at 816 µM.
`CCCCOc1nc(CC2(C)CCCO2)cc(=O)n1C` (stereo unspecified): in data set [1], the MCC was 373 µM. For the same compound, in the data set on MDCK, the EC50 amounted to 186 µM. Also, the CC50 in data set [2] is 1080 µM.
With `CCCOc1nc(CC23CCCC[C@H]2O3)cc(=O)n1C` (stereo partly specified), the MCC in data set [1] is above 352 µM. The same compound returned a CC50 in data set [2] above 352 µM.
With `COc1nc(CC2CCCO2)cc(=O)n1C` (stereo unspecified), in data set [1], the MCC was determined as 446 µM. The EC50 in the data set on MDCK is above 446 µM. Besides, in data set [2], the 50% cytotoxic concentration (CC50) is 1220 µM.
On to `CCCOc1nc(CC2(c3ccccc3)CCCO2)cc(=O)n1C` (stereo unspecified), for which, in data set [1], the MCC was 305 µM. The EC50 in the data set on MDCK turned out to be 152 µM. Further, in data set [2], the midpoint of cytotoxicity, the CC50, lay at 170 µM.
In the case of `Cn1c(CC23CCC[C@H]2O3)cc(=O)n(C)c1=O` (stereo partly specified), the MCC in data set [1] is above 0.84 µM. This compound also yielded a 50% cytotoxic concentration (CC50) in data set [2] of 8.4 µM.
The like results for `CC1O[C@]1(C)Cc1cc(=O)n(C)c(OC2CCCCC2)n1` (mixture of isomers) were, in that order, 342 µM and above 342 µM.
As for `C[C@H]1O[C@@]1(C)Cc1cc(=O)n(C)c(=O)n1C`, in data set [1], the MCC was above 2 µM. The CC50 in data set [2] is 89 µM.
In the case of `Cn1c(C[C@@H]2CCCO2)cc(=O)n(C)c1=O`, the MCC in data set [1] amounted to 446 µM. Besides, in the data set with MDCK, the EC50 came out at 338 µM. Also, the 50% cytotoxic concentration (CC50) in data set [2] amounted to 1220 µM.
For the compound `Cn1c(OC2CCCCC2)nc(CC2(c3ccccc3)CO2)cc1=O` (stereo unspecified), in data set [1], the MCC was determined as 294 µM. Besides, in data set [2], the CC50 was above 294 µM.
Turning to `COc1nc(CC2(c3ccccc3)CO2)cc(=O)n1C` (stereo unspecified), in data set [1], the MCC turned out to be 735 µM. The EC50 in the data set on MDCK was 0.37 µM. Further, the CC50 in data set [2] is above 360 µM.
For `CCCCOc1nc(CC2(c3ccccc3)CCCO2)cc(=O)n1C` (stereo unspecified), in data set [1], the MCC is 292 µM. Also, in the data set on MDCK, the EC50 came out at 146 µM. For the same compound, half-maximal cytotoxicity in data set [2] (CC50) was put at 90 µM.
As to `CCCCOc1nc(CC2CCCO2)cc(=O)n1C` (stereo unspecified), the MCC in data set [1] was determined as 376 µM. Besides, the EC50 in the data set on MDCK is 195 µM. Further, half-maximal cytotoxicity in data set [2] (CC50) was put at 579 µM.
For `Cn1c(CC2(c3ccccc3)CO2)cc(=O)n(C)c1=O` (stereo unspecified), in data set [1], the MCC came out at 0.37 µM. Moreover, the midpoint of cytotoxicity in data set [2], the CC50, lay at 3.7 µM.
For `CCCOc1nc(CC2CCCO2)cc(=O)n1C` (stereo unspecified), the MCC in data set [1] came to 397 µM. The EC50 with MDCK turned out to be 300 µM. The same compound gave a CC50 in data set [2] of 1020 µM.
`Cn1c([C@H]2O[C@H]2c2ccccc2)cc(=O)n(C)c1=O` (racemic): in data set [1], the MCC is above 0.8 µM. In addition, in the data set on MDCK, the EC50 was 0.38 µM. In data set [2], this compound showed a CC50 of 7.7 µM.
For `Cn1c(C2OC2(C)c2ccccc2)cc(=O)n(C)c1=O` (stereo unspecified), the MCC in data set [1] was above 0.81 µM. For the same compound, in data set [2], the half-maximal cytotoxic concentration (CC50) stood at 7.3 µM.
With `CCCOc1nc(CC2(C)CCCO2)cc(OC)n1` (stereo unspecified), in data set [1], the MCC was above 305 µM. The EC50 in the data set on MDCK is 267 µM. In data set [2], this compound had a cytotoxic concentration (CC50) of 375 µM.
The like results for `CCCOc1nc(CC2(C)CCCO2)cc(=O)n1C` (stereo unspecified) were, in that order, above 376 µM, 187 µM and 860 µM.
On to `Cn1c(CC2(C(C)(C)C)CO2)cc(=O)n(C)c1=O` (stereo unspecified), for which the MCC in data set [1] was above 0.79 µM. The same compound showed a half-maximal cytotoxic concentration (CC50) in data set [2] of 7.9 µM.
For the compound `CCCOc1nc(CC2(c3ccccc3)CO2)cc(=O)n1C` (stereo unspecified), the MCC in data set [1] was 330 µM. This compound displayed a half-maximal cytotoxic concentration (CC50) in data set [2] above 330 µM.
`Cn1c(C[C@]2(C)CCCO2)cc(=O)n(C)c1=O`: the MCC in data set [1] is above 223 µM. Also, the EC50 with MDCK was 1.11 µM. The same compound showed a 50% cytotoxic concentration (CC50) in data set [2] of 1380 µM.
On to `Cn1c([C@H]2O[C@@H]2c2ccccc2)cc(=O)n(C)c1=O`, for which the MCC in data set [1] came out at 380 µM. Besides, in the data set on MDCK, the EC50 turned out to be 193 µM. In addition, in data set [2], the CC50 is above 380 µM.
In the case of `COc1nc(CC2(c3ccccc3)CCCO2)cc(=O)n1C` (stereo unspecified), the MCC in data set [1] came out at 383 µM. Further, the EC50 in the data set with MDCK was 166 µM. In data set [2], the CC50 came out at 130 µM.
On to `Cn1c(CC2(C)CO2)cc(=O)n(C)c1=O` (stereo unspecified), for which the MCC in data set [1] turned out to be 0.48 µM. Also, in data set [2], the half-maximal cytotoxic concentration (CC50) came out at 4 µM.
`Cn1c(C[C@]2(c3ccccc3)CCCO2)cc(=O)n(C)c1=O`: the MCC in data set [1] is above 333 µM. For the same compound, the EC50 in the data set on MDCK came to 116 µM. This compound also gave a CC50 in data set [2] of 547 µM.
For the compound `C[C@@H]1O[C@@]1(C)Cc1cc(=O)n(C)c(=O)n1C`, the MCC in data set [1] was above 2 µM. Besides, half-maximal cytotoxicity in data set [2] (CC50) was put at 89 µM.
On to `COc1nc(CC2(C)CCCO2)cc(=O)n1C` (stereo unspecified), for which, in data set [1], the MCC came out at 893 µM. For the same compound, the EC50 in the data set with MDCK stood at 893 µM. Further, it took 1620 µM to reach half-maximal cytotoxicity in data set [2] (CC50).

In general, CC50 refers to the concentration that lowers cell viability or growth by half. A lower CC50 goes with greater toxicity to the cells.

Source of the values: ChEMBL document CHEMBL1134317, “Synthesis, biological evaluation, and pharmacophore generation of uracil, 4(3H)-pyrimidinone, and uridine derivatives as potent and selective inhibitors of parainfluenza 1 (Sendai) virus” (J Med Chem, 2001).
